Experimental data from ChEMBL document CHEMBL4354867, “Validation and Characterization of Five Distinct Novel Inhibitors of Human Cytomegalovirus” (J Med Chem, 2020).
The source made the active and inactive calls. The calls are words filed in the database; no cut-off is given here.

Key:
Human betaherpesvirus 5 [1] = test: Inhibition of viral protein expression in HCMV Towne infected in human HFF cells assessed as reduction in IE2 expression at 3 uM treated with compound for 24 hrs followed by viral infection at MOI of 0.01 PFU/cell measured at 72 hrs post infection by Western blot analysis; type: functional, organism-based; conditions: strain Towne
Method in brief: (§1)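 HFFs pretreated with compound, then infected with HCMV Towne at MOI 1, 0.1 or 0.01. Viral proteins in cell lysates detected at 72 hpi by SDS-PAGE (8–10%), PVDF transfer and chemiluminescent immunoblot. Images from a representative experiment.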

Human betaherpesvirus 5 [2] = test: Inhibition of viral protein expression in HCMV Towne infected in human HFF cells assessed as reduction in IE1 expression at 3 uM treated with compound following viral infection at MOI of 1 PFU/cell measured at 72 hrs post infection by Western blot analysis; type: functional, organism-based; conditions: strain Towne
Method in brief: (§2)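 HFFs infected with HCMV Towne (MOI 1), then treated with compound. Lysates taken at 72 hpi, equal protein loaded on 8–10% Tris-glycine SDS-PAGE and transferred to PVDF. Primary antibodies overnight at 4 °C, HRP secondary, chemiluminescent detection; β-actin as loading control.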

Human betaherpesvirus 5 [3] = test: Antiviral activity againstpp28-luciferase expressing HCMV Towne infected in human HFF cells assessed as reduction in viral replication treated with compound following viral infection at MOI of 1 PFU/cells measured after 3 days in presence of GCV by luciferase reporter gene assay; type: functional, organism-based; conditions: Human betaherpesvirus 5, strain Towne, 72 h
Method in brief: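 HFFs in 96-well plates were infected with pp28-luciferase Towne HCMV, in which luciferase is driven by the UL99 late promoter, at MOI 1. A dose-response of each drug alone gave its EC₅₀. Combinations started at twice each EC₅₀ in DMEM with 4% FBS, followed by two-fold serial dilutions, and were added after infection. Luciferase was read in cell lysates at 72 hpi. The Bliss ratio is observed over expected inhibition.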

Human betaherpesvirus 5 [4] = test: Inhibition of viral protein expression in HCMV Towne infected in human HFF cells assessed as reduction in pp65 expression at 3 uM treated with compound for 24 hrs followed by viral infection at MOI of 1 PFU/cell measured at 72 hrs post infection by Western blot analysis; type: functional, organism-based; conditions: strain Towne; method in brief: as §1
Human betaherpesvirus 5 [5] = test: Inhibition of viral protein expression in HCMV Towne infected in human HFF cells assessed as reduction in IE1 expression at 3 uM treated with compound for 24 hrs followed by viral infection at MOI of 0.01 PFU/cell measured at 72 hrs post infection by Western blot analysis; type: functional, organism-based; conditions: strain Towne; method in brief: as §1
Human betaherpesvirus 5 [6] = test: Inhibition of viral protein expression in HCMV Towne infected in human HFF cells assessed as reduction in UL84 expression at 3 uM treated with compound following viral infection at MOI of 1 PFU/cell measured at 72 hrs post infection by Western blot analysis; type: functional, organism-based; conditions: strain Towne; method in brief: as §2
Human betaherpesvirus 5 [7] = test: Antiviral activity against pp28-luciferase expressing HCMV Towne infected in human HFF cells assessed as reduction in viral entry by measuring viral replication at 1 to 10 uM treated with compound for 24 hrs followed by viral infection at MOI of 0.01 to 1 PFU/cell measured at 72 hrs post infection by luciferase reporter gene assay; type: functional, organism-based; conditions: strain Towne
Method in brief: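 HFFs pretreated 24 h with compound, then infected with pp28-luciferase recombinant Towne HCMV (luciferase under the UL99 late promoter) at MOI 1, 0.1 or 0.01. Luciferase measured in cell lysates after 3 days. Triplicate values, mean ± SD.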

Human alphaherpesvirus 2 = test: Antiviral activity against HSV 2 infected in African green monkey Vero cells assessed as reduction in plaque formation incubated for 36 hrs by crystal violet staining based assay; type: functional, organism-based; conditions: vero
Method in brief: (§3)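 Plaque reduction in Vero cells: virus adsorbed 60 min, then compound added in a carboxymethylcellulose overlay. Plaques counted after 36 h by crystal violet staining.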

Human betaherpesvirus 5 [8] = test: Inhibition of viral protein expression in HCMV Towne infected in human HFF cells assessed as reduction in UL44 expression at 3 uM treated with compound following viral infection at MOI of 1 PFU/cell measured at 72 hrs post infection by Western blot analysis; type: functional, organism-based; conditions: strain Towne; method in brief: as §2
HFF = test: Cytotoxicity against human HFF cells assessed as reduction in cell viability incubated for 72 hrs or 10 days by MTT assay; type: cell-based
Method in brief: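 MTT assay on uninfected cells exposed to compound for 72 h or 8–10 days, matching the antiviral assay durations. MTT (5 mg/mL stock in PBS) added, then 2–3 h at 37 °C. Formazan absorbance read at 560 nm.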

Human betaherpesvirus 5 [9] = test: Antiviral activity against HCMV TB40 infected in human HFF cells assessed as reduction in plaque formation at 1 to 10 uM treated with compound following viral infection at MOI of 100 PFU/ml and measured after 10 days by crystal violet staining based assay; type: functional, organism-based
Human alphaherpesvirus 1 = test: Antiviral activity against HSV 1 infected in African green monkey Vero cells assessed as reduction in plaque formation incubated for 36 hrs by crystal violet staining based assay; type: functional, organism-based; conditions: vero; method in brief: as §3
Human betaherpesvirus 5 [10] = test: Inhibition of viral protein expression in HCMV Towne infected in human HFF cells assessed as reduction in UL84 expression at 3 uM treated with compound for 24 hrs followed by viral infection at MOI of 0.01 PFU/cell measured at 72 hrs post infection by Western blot analysis; type: functional, organism-based; conditions: strain Towne; method in brief: as §1
Human betaherpesvirus 5 [11] = test: Inhibition of viral protein expression in HCMV Towne infected in human HFF cells assessed as reduction in UL84 expression at 3 uM treated with compound for 24 hrs followed by viral infection at MOI of 1 PFU/cell measured at 72 hrs post infection by Western blot analysis; type: functional, organism-based; conditions: strain Towne; method in brief: as §1
Human betaherpesvirus 5 [12] = test: Antiviral activity against GCV-resistant HCMV Towne infected in human HFF cells assessed as reduction in plaque formation treated with compound following viral infection and incubated for 8 to 10 days by crystal violet staining based assay; type: functional, organism-based; conditions: Human betaherpesvirus 5, strain Towne
Human betaherpesvirus 5 [13] = test: Inhibition of viral protein expression in HCMV Towne infected in human HFF cells assessed as reduction in pp65 expression at 3 uM treated with compound following viral infection at MOI of 1 PFU/cell measured at 72 hrs post infection by Western blot analysis; type: functional, organism-based; conditions: strain Towne; method in brief: as §2
Human betaherpesvirus 5 [14] = test: Antiviral activity against HCMV TB40 infected in human HFF cells assessed as reduction in plaque formation treated with compound following viral infection and incubated for 8 to 10 days by crystal violet staining based assay; type: functional, organism-based; conditions: Human betaherpesvirus 5, TB40, HFF
Human betaherpesvirus 5 [15] = test: Inhibition of viral protein expression in HCMV Towne infected in human HFF cells assessed as reduction in IE2 expression at 3 uM treated with compound for 24 hrs followed by viral infection at MOI of 1 PFU/cell measured at 72 hrs post infection by Western blot analysis; type: functional, organism-based; conditions: strain Towne; method in brief: as §1
Human betaherpesvirus 5 [16] = test: Inhibition of viral protein expression in HCMV Towne infected in human HFF cells assessed as reduction in IE1 expression at 3 uM treated with compound for 24 hrs followed by viral infection at MOI of 1 PFU/cell measured at 72 hrs post infection by Western blot analysis; type: functional, organism-based; conditions: strain Towne; method in brief: as §1
Human betaherpesvirus 5 [17] = test: Antiviral activity against HCMV Towne infected in human HFF cells assessed as reduction in viral entry into host cell by measuring nuclear localization of pp65 at 3 uM treated with compound for 24 hrs followed by viral infection at MOI of 0.1 PFU/cell measured at 2 hrs post infection by immunofluorescence microscopy; type: functional, organism-based; conditions: strain Towne
Method in brief: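 HFFs on chamber slides pretreated 24 h with compound diluted in serum-free medium, then infected with HCMV Towne for 2 h. Heparin 30 μM as positive entry-block control. Cells methanol-fixed, then stained with anti-pp65 (1:50) and rhodamine anti-mouse IgG, with DAPI. Nuclear pp65 viewed by fluorescence microscopy at 40x; repeated three times.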

COc1ccc(Cl)cc1C(=O)Nc1ccc(NC(=O)c2ccco2)cc1
inhibition (Human betaherpesvirus 5 [1]): Active
inhibition (Human betaherpesvirus 5 [2]): inactive
EC50 (Human betaherpesvirus 5 [3]): 720 nM
inhibition (Human betaherpesvirus 5 [4]): inactive
inhibition (Human betaherpesvirus 5 [5]): Active
inhibition (Human betaherpesvirus 5 [6]): inactive
Activity (Human betaherpesvirus 5 [7]): Active
EC50 (Human alphaherpesvirus 2): Not Active
inhibition (Human betaherpesvirus 5 [8]): inactive
CC50 (HFF): > 500000 nM
Activity (Human betaherpesvirus 5 [9]): Active
EC50 (Human alphaherpesvirus 1): Not Active
inhibition (Human betaherpesvirus 5 [10]): Active
inhibition (Human betaherpesvirus 5 [11]): inactive
EC50 (Human betaherpesvirus 5 [12]): 250 nM
inhibition (Human betaherpesvirus 5 [13]): inactive
EC50 (Human betaherpesvirus 5 [14]): 120 nM
inhibition (Human betaherpesvirus 5 [15]): inactive
inhibition (Human betaherpesvirus 5 [16]): inactive
Activity (Human betaherpesvirus 5 [17]): Active
